≈ marks a conversion by molar mass, not a printed value.
Assays:
Assay type in all cases: functional
[1] = system: Trichophyton mentagrophytes; experiment: Antifungal activity against Trichophyton mentagrophytes after 3 to 4 days by serial plate dilution method
Talaromyces marneffei [2] = experiment: Antifungal activity against Penicillium marneffei after 3 to 4 days by serial plate dilution method
Procedure, shortened: (§1)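 Sabouraud's agar made from peptone, D-glucose and agar, pH 5.7, and lawned with a fungal spore suspension in normal saline. Wells cut with an agar punch received 10–50 mg/ml test compound in DMSO; DMSO-only control plates. Triplicate plates kept at 37 °C for 3–4 days.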

Staphylococcus aureus = experiment: Antibacterial activity against Staphylococcus aureus ATCC 25923 after 24 hrs by disk diffusion method; settings: for MIC: Staphylococcus aureus, ATCC 25923, 24 h
Procedure, shortened: (§2)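 Discs with each concentration, in triplicate, on nutrient agar seeded with fresh bacteria. Incubated 37 °C for 24 h, with solvent and growth controls. Zones of inhibition and MIC recorded.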

Escherichia coli = experiment: Antibacterial activity against Escherichia coli ATTC 25922 after 24 hrs by disk diffusion method; settings: for MIC: Escherichia coli, ATTC 25922, 24 h; procedure, shortened: as §2
Pseudomonas aeruginosa = experiment: Antibacterial activity against Pseudomonas aeruginosa ATTC 27853 after 24 hrs by disk diffusion method; settings: for MIC: Pseudomonas aeruginosa, ATTC 27853, 24 h; procedure, shortened: as §2
Klebsiella sp. = experiment: Antibacterial activity against Klebsiella sp. after 24 hrs by disk diffusion method; settings: for MIC: Klebsiella sp., 24 h; procedure, shortened: as §2
[3] = system: Trichophyton mentagrophytes; experiment: Antifungal activity against Trichophyton mentagrophytes at 10 to 50 ug/ml after 3 to 4 days by serial plate dilution method
Talaromyces marneffei [4] = experiment: Antifungal activity against Penicillium marneffei at 10 to 50 ug/ml after 3 to 4 days by serial plate dilution method
Aspergillus flavus [5] = experiment: Antifungal activity against Aspergillus flavus at 10 to 50 ug/ml after 3 to 4 days by serial plate dilution method
Aspergillus flavus [6] = experiment: Antifungal activity against Aspergillus flavus after 3 to 4 days by serial plate dilution method; procedure, shortened: as §1
Aspergillus fumigatus [7] = experiment: Antifungal activity against Aspergillus fumigatus at 10 to 50 ug/ml after 3 to 4 days by serial plate dilution method
Aspergillus fumigatus [8] = experiment: Antifungal activity against Aspergillus fumigatus after 3 to 4 days by serial plate dilution method

| MIC [1] | MIC (Talaromyces marneffei [2]) | MIC (Staphylococcus aureus) | MIC (Escherichia coli) | MIC (Pseudomonas aeruginosa) | MIC (Klebsiella sp.) | MIC (Aspergillus flavus [6]) | MIC (Aspergillus fumigatus [8]) | SMILES | inhibition zone (IZ) (Staphylococcus aureus) | inhibition zone (IZ) (Escherichia coli) | inhibition zone (IZ) (Pseudomonas aeruginosa) | inhibition zone (IZ) (Klebsiella sp.) | inhibition zone (IZ) [3] | inhibition zone (IZ) (Talaromyces marneffei [4]) | inhibition zone (IZ) (Aspergillus flavus [5]) | inhibition zone (IZ) (Aspergillus fumigatus [7]) |
| --- | --- | --- | --- | --- | --- | --- | --- | --- | --- | --- | --- | --- | --- | --- | --- | --- |
| 6.25 µg/mL (≈ 28.4 µM) | 6.25 µg/mL (≈ 28.4 µM) | 6.25 µg/mL (≈ 28.4 µM) | 25 µg/mL (≈ 114 µM) | 6.25 µg/mL (≈ 28.4 µM) | 6.25 µg/mL (≈ 28.4 µM) | 6.25 µg/mL (≈ 28.4 µM) | 6.25 µg/mL (≈ 28.4 µM) | COCC1=NNC(=O)C1Oc1ccccc1 (configuration not stated) | 17 mm | 12 mm | 17 mm | 20 mm | 17 mm | 17 mm | 18 mm | 20 mm |
| 6.25 µg/mL (≈ 18.3 µM) | 6.25 µg/mL (≈ 18.3 µM) | 6.25 µg/mL (≈ 18.3 µM) | 25 µg/mL (≈ 73 µM) | 6.25 µg/mL (≈ 18.3 µM) | 6.25 µg/mL (≈ 18.3 µM) | 6.25 µg/mL (≈ 18.3 µM) | 6.25 µg/mL (≈ 18.3 µM) | CC(C)CC1=NN(c2ccc(F)cc2)C(=O)C1Sc1ccccc1 (configuration not stated) | 19 mm | 13 mm | 20 mm | 19 mm | 18 mm | 19 mm | 20 mm | 19 mm |
| 50 µg/mL (≈ 227 µM) | 50 µg/mL (≈ 227 µM) | 6.25 µg/mL (≈ 28.4 µM) | 25 µg/mL (≈ 114 µM) | 50 µg/mL (≈ 227 µM) | 50 µg/mL (≈ 227 µM) | 50 µg/mL (≈ 227 µM) | 50 µg/mL (≈ 227 µM) | COc1ccc(OC2C(=O)NN=C2C)cc1 (configuration not stated) | 19 mm | 11 mm | <10 mm | <10 mm | <10 mm | <10 mm | <10 mm | <10 mm |
| 6.25 µg/mL (≈ 26.9 µM) | 6.25 µg/mL (≈ 26.9 µM) | 6.25 µg/mL (≈ 26.9 µM) | 6.25 µg/mL (≈ 26.9 µM) | 6.25 µg/mL (≈ 26.9 µM) | 6.25 µg/mL (≈ 26.9 µM) | 6.25 µg/mL (≈ 26.9 µM) | 6.25 µg/mL (≈ 26.9 µM) | CC(C)(C)C1=NNC(=O)C1Oc1ccccc1 (configuration not stated) | 16 mm | 18 mm | 20 mm | 18 mm | 19 mm | 21 mm | 16 mm | 18 mm |
| 6.25 µg/mL (≈ 30.6 µM) | 6.25 µg/mL (≈ 30.6 µM) | 6.25 µg/mL (≈ 30.6 µM) | 6.25 µg/mL (≈ 30.6 µM) | 6.25 µg/mL (≈ 30.6 µM) | 6.25 µg/mL (≈ 30.6 µM) | 6.25 µg/mL (≈ 30.6 µM) | 6.25 µg/mL (≈ 30.6 µM) | CCC1=NNC(=O)C1Oc1ccccc1 (configuration not stated) | 19 mm | 18 mm | 20 mm | 16 mm | 16 mm | 18 mm | 21 mm | 17 mm |
| 6.25 µg/mL (≈ 30.3 µM) | 6.25 µg/mL (≈ 30.3 µM) | 6.25 µg/mL (≈ 30.3 µM) | 25 µg/mL (≈ 121 µM) | 6.25 µg/mL (≈ 30.3 µM) | 6.25 µg/mL (≈ 30.3 µM) | 6.25 µg/mL (≈ 30.3 µM) | 6.25 µg/mL (≈ 30.3 µM) | CC1=NNC(=O)C1Sc1ccccc1 (configuration not stated) | 18 mm | 13 mm | 19 mm | 16 mm | 18 mm | 21 mm | 16 mm | 17 mm |
| 6.25 µg/mL (≈ 25.2 µM) | 6.25 µg/mL (≈ 25.2 µM) | 6.25 µg/mL (≈ 25.2 µM) | 6.25 µg/mL (≈ 25.2 µM) | 6.25 µg/mL (≈ 25.2 µM) | 6.25 µg/mL (≈ 25.2 µM) | 6.25 µg/mL (≈ 25.2 µM) | 6.25 µg/mL (≈ 25.2 µM) | CC(C)CC1=NNC(=O)C1Sc1ccccc1 (configuration not stated) | 19 mm | 21 mm | 18 mm | 21 mm | 21 mm | 18 mm | 18 mm | 18 mm |
| 6.25 µg/mL (≈ 26.7 µM) | 6.25 µg/mL (≈ 26.7 µM) | 6.25 µg/mL (≈ 26.7 µM) | 6.25 µg/mL (≈ 26.7 µM) | 6.25 µg/mL (≈ 26.7 µM) | 6.25 µg/mL (≈ 26.7 µM) | 6.25 µg/mL (≈ 26.7 µM) | 6.25 µg/mL (≈ 26.7 µM) | CC(C)C1=NNC(=O)C1Sc1ccccc1 (configuration not stated) | 20 mm | 18 mm | 17 mm | 16 mm | 16 mm | 19 mm | 18 mm | 20 mm |
| 6.25 µg/mL (≈ 22.1 µM) | 6.25 µg/mL (≈ 22.1 µM) | 6.25 µg/mL (≈ 22.1 µM) | 25 µg/mL (≈ 88.3 µM) | 6.25 µg/mL (≈ 22.1 µM) | 6.25 µg/mL (≈ 22.1 µM) | 6.25 µg/mL (≈ 22.1 µM) | 6.25 µg/mL (≈ 22.1 µM) | CC1=NNC(=O)C1OCc1cccc(Br)c1 (configuration not stated) | 21 mm | 11 mm | 18 mm | 19 mm | 20 mm | 18 mm | 19 mm | 18 mm |
| 6.25 µg/mL (≈ 26.7 µM) | 6.25 µg/mL (≈ 26.7 µM) | 6.25 µg/mL (≈ 26.7 µM) | 6.25 µg/mL (≈ 26.7 µM) | 6.25 µg/mL (≈ 26.7 µM) | 6.25 µg/mL (≈ 26.7 µM) | 6.25 µg/mL (≈ 26.7 µM) | 6.25 µg/mL (≈ 26.7 µM) | CCC1=NNC(=O)C1SCc1ccccc1 (configuration not stated) | 16 mm | 17 mm | 20 mm | 17 mm | 17 mm | 19 mm | 17 mm | 17 mm |
| 50 µg/mL (≈ 174 µM) | 50 µg/mL (≈ 174 µM) | 6.25 µg/mL (≈ 21.8 µM) | 25 µg/mL (≈ 87.2 µM) | 50 µg/mL (≈ 174 µM) | 50 µg/mL (≈ 174 µM) | 50 µg/mL (≈ 174 µM) | 50 µg/mL (≈ 174 µM) | O=C1NN=C(c2ccc(Cl)cc2)C1Oc1ccccc1 (configuration not stated) | 21 mm | 12 mm | <10 mm | <10 mm | <10 mm | <10 mm | <10 mm | <10 mm |
| 6.25 µg/mL (≈ 25.4 µM) | 6.25 µg/mL (≈ 25.4 µM) | 6.25 µg/mL (≈ 25.4 µM) | 25 µg/mL (≈ 101 µM) | 6.25 µg/mL (≈ 25.4 µM) | 6.25 µg/mL (≈ 25.4 µM) | 6.25 µg/mL (≈ 25.4 µM) | 6.25 µg/mL (≈ 25.4 µM) | CC(C)CC1=NN(C)C(=O)C1Oc1ccccc1 (configuration not stated) | 19 mm | 12 mm | 19 mm | 17 mm | 18 mm | 19 mm | 18 mm | 16 mm |
| 6.25 µg/mL (≈ 21 µM) | 6.25 µg/mL (≈ 21 µM) | 6.25 µg/mL (≈ 21 µM) | 25 µg/mL (≈ 83.8 µM) | 6.25 µg/mL (≈ 21 µM) | 6.25 µg/mL (≈ 21 µM) | 6.25 µg/mL (≈ 21 µM) | 6.25 µg/mL (≈ 21 µM) | CCC1=NN(c2ccc(F)cc2)C(=O)C1Oc1ccccc1 (configuration not stated) | 16 mm | 14 mm | 18 mm | 20 mm | 21 mm | 17 mm | 19 mm | 21 mm |
| 6.25 µg/mL (≈ 22.1 µM) | 6.25 µg/mL (≈ 22.1 µM) | 6.25 µg/mL (≈ 22.1 µM) | 6.25 µg/mL (≈ 22.1 µM) | 6.25 µg/mL (≈ 22.1 µM) | 6.25 µg/mL (≈ 22.1 µM) | 6.25 µg/mL (≈ 22.1 µM) | 6.25 µg/mL (≈ 22.1 µM) | O=C1NN=C(COc2ccccc2)C1Oc1ccccc1 (configuration not stated) | 18 mm | 17 mm | 16 mm | 19 mm | 19 mm | 18 mm | 20 mm | 21 mm |
| 50 µg/mL (≈ 200 µM) | 50 µg/mL (≈ 200 µM) | 6.25 µg/mL (≈ 25 µM) | 50 µg/mL (≈ 200 µM) | 50 µg/mL (≈ 200 µM) | 50 µg/mL (≈ 200 µM) | 50 µg/mL (≈ 200 µM) | 50 µg/mL (≈ 200 µM) | COCC1=NNC(=O)C1SCc1ccccc1 (configuration not stated) | 17 mm | <10 mm | <10 mm | <10 mm | <10 mm | <10 mm | <10 mm | <10 mm |
| 6.25 µg/mL (≈ 22.1 µM) | 6.25 µg/mL (≈ 22.1 µM) | 6.25 µg/mL (≈ 22.1 µM) | 25 µg/mL (≈ 88.4 µM) | 6.25 µg/mL (≈ 22.1 µM) | 6.25 µg/mL (≈ 22.1 µM) | 6.25 µg/mL (≈ 22.1 µM) | 6.25 µg/mL (≈ 22.1 µM) | CC(C)CC1=NNC(=O)C1Sc1ccc(Cl)cc1 (configuration not stated) | 18 mm | 11 mm | 17 mm | 16 mm | 19 mm | 20 mm | 18 mm | 17 mm |
| 3.12 µg/mL | 6.25 µg/mL |  |  |  |  | 3.12 µg/mL | 6.25 µg/mL | Cc1cc(C2CCCCC2)n(O)c(=O)c1.NCCO [CICLOPIROX OLAMINE] |  |  |  |  | 27 mm | 23 mm | 27 mm | 26 mm |

| SMILES | MIC [1] | MIC (Talaromyces marneffei [2]) | MIC (Staphylococcus aureus) | MIC (Escherichia coli) | MIC (Pseudomonas aeruginosa) | MIC (Klebsiella sp.) | MIC (Aspergillus flavus [6]) | MIC (Aspergillus fumigatus [8]) | inhibition zone (IZ) (Staphylococcus aureus) | inhibition zone (IZ) (Escherichia coli) | inhibition zone (IZ) (Pseudomonas aeruginosa) | inhibition zone (IZ) (Klebsiella sp.) | inhibition zone (IZ) [3] | inhibition zone (IZ) (Talaromyces marneffei [4]) | inhibition zone (IZ) (Aspergillus flavus [5]) | inhibition zone (IZ) (Aspergillus fumigatus [7]) |
| --- | --- | --- | --- | --- | --- | --- | --- | --- | --- | --- | --- | --- | --- | --- | --- | --- |
| O=C(O)c1cn(C2CC2)c2cc(N3CCNCC3)c(F)cc2c1=O [CIPROFLOXACIN] |  |  | 6.25 µg/mL (≈ 18.9 µM) | 6.25 µg/mL (≈ 18.9 µM) | 6.25 µg/mL (≈ 18.9 µM) | 6.25 µg/mL (≈ 18.9 µM) |  |  | 23 mm | 32 mm | 28 mm | 24 mm |  |  |  |  |
